Screens (PubChem BioAssay)
IDE cell activ = activators of human insulin-degrading enzyme in cells. P14735. HEK cells, FAbeta-B cleavage, fluorescence polarization; 0% vehicle, 100% cell-free pure enzyme wells. activation, % at 5.96 µM. actives 0.073% (n = 340,000). AID 493087;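 active means activation above the mean of all tested compounds plus 3 SD, set per screening campaign, cut at about 17% in these data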
proCasp7 act = counter-screen: procaspase-7 (human) activation; recombinant procaspase-7, Ac-DEVD-pNA absorbance 405 nm; D23A/D198A/D206A triple mutant, cannot self-cleave; scale: DMSO 0, 5 µM enzyme 100; activation, % at 8.5 µM; actives 0.093% (n = 330,000);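 active means percent activation above the screen-wide mean plus 3 SD, cut at about 25% in these data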
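System: Uncleavable procaspase-7 mutant enzyme; Amount: 2 µM procaspase-7 mutant as dispensed; Schedule: 1 h compound preincubation, 2 h substrate cleavage, 25 °C; Measured by: 405 nm absorbance of p-nitroaniline; Evaluation: percent activation from buffer-corrected 0–120 min absorbance change; Control set: low DMSO alone, high DMSO plus 5 µM PC-7.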
PHOSPHO1 block = PHOSPHO1 (human) inhibition; recombinant PHOSPHO1, absorbance phosphatase assay; inhibition, % at 13.3 µM; actives 1.1% (n = 290,000); Q8TCT1; in the data active means inhibition above about 60%
Target sequence (Q8TCT1 whole entry, looked up): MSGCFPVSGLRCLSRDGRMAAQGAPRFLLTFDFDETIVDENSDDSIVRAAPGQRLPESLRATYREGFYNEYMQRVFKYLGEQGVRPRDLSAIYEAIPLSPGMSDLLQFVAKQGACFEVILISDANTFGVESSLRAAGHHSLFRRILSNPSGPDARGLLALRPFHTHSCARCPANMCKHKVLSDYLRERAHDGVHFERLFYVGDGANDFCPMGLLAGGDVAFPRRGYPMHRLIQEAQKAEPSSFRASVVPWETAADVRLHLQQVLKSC
UBC13 inh = blocks human UBC13 polyubiquitin chain formation | P61088 | inhibition, % at 20 µM | actives 0.47% (n = 330,000) | TR-FRET | AID 485273; in the data active means inhibition above about 45%, passing the limit was not always enough
Target sequence (P61088 whole entry, looked up): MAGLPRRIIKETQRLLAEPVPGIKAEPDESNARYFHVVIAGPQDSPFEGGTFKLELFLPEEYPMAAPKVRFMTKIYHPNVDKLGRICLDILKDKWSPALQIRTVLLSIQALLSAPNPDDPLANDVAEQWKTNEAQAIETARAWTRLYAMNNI
procasp3 activ = activates human procaspase-3. P42574. recombinant procaspase-3 D3A, Ac-DEVD-pNA absorbance 405 nm. activation, % at 8.5 µM. actives 0.11% (n = 330,000). AID 463141;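 active means activation above the mean of all tested compounds plus 3 SD, cut at about 21% in these data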;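 further: 0% = DMSO alone and 100% = DMSO wells spiked with extra 5 µM PC-3 D3A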
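Assay system: Procaspase-3 D3A mutant, all three cleavage aspartates alanine. Buffer or medium: Zinc-free HEPES saline buffer with Triton X-100. Times: 1 h compound preincubation, 2 h substrate hydrolysis at 25 °C. Measured by: 405 nm absorbance of p-nitroaniline, reads at 0 and 120 min. Read-out basis: percent activation relative to control range. Replicates: singlicate.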
IDE cell inh = inhibitors of human insulin-degrading enzyme in cells; P14735; AID 434962; HEK cells, FAbetaB cleavage, fluorescence polarization; actives 0.41% (n = 320,000); inhibition, % at 5.59 µM;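 active means percent inhibition above the average of all tested compounds plus 3 SD, set per screening campaign, cut at about 16% in these data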;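 further: IDE supplied by intact live HEK cells; FP after avidin binding of uncleaved biotin substrate so inhibition keeps polarization high; 0% = DMSO wells and 100% = 60 µM reference IDE inhibitor Ii1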
* hit, by the source's call; . = no result shown. An excerpt weighted towards active compounds, which were near 1.9% of everything screened.

SMILES	IDE cell activ	proCasp7 act	PHOSPHO1 block	UBC13 inh	procasp3 activ	IDE cell inh
CSC1=N/C(=C\c2cccc(F)c2)C(=O)S1	1	-10	67*	-1	-4	3
N#CCSc1nc2ccc(N3CCCCC3)cc2c(=O)n1Cc1ccccc1	1	-12	67*	6	0	4
COc1ccc(F)cc1C1=CC(=O)C[C@H](c2ccc3c(c2)OCO3)C1	2	7	.	-8	12	2
O=C(Nc1ccc2nn(-c3ccccc3)nc2c1)c1cccnc1	-5	3	11	0	5	1
Cc1ccc(-c2ccc(=O)n(CC(=O)NCCC(C)C)n2)cc1	3	3	1	6	9	6
Cc1ccc(C(=O)N/C(=C\c2ccc(-c3ccc(Br)cc3)o2)C(=O)NCCCN(C)C)cc1	7	1	-2	72*	4	-7
CC(C)=CCC/C(C)=C/CNC(=O)C[C@H]1C[C@H](C(=O)N2CCCCC2)[C@@]2(C)c3[nH]c4cc(CCC(=O)N(C)C)ccc4c3CCN2C1=O	2	-3	.	.	7	.
CCn1c(=O)c2cc(C(=O)NCCCOC)sc2c2ccccc21	-1	-3	9	22	-3	-1
O=C(O)CCC1(CCC(=O)O)CCCC(CCC(=O)O)(CCC(=O)O)C1=O	1	.	.	.	.	.
O=[N+]([O-])c1ccccc1/C=C/C=N/n1c(-c2cc(-c3ccccc3)n[nH]2)n[nH]c1=S	2	0	-69	-7	-6	8
C#CCOCCOCCOCCNc1nc(N2CCOCC2)nc(N2CCN(C(=O)CCCCCCCCCCNC(=O)[C@@H](CCSC)n3cc(CCO)nn3)CC2)n1	3	1	.	1	9	5
COc1cccc2[nH]c3c(N4CCC(C)CC4)ncnc3c12	-1	0	5	-4	2	2
O=C(NCCN1CCCC1)c1cccc(Cl)c1	-2	1	60*	3	6	-4
Cc1ccc(NS(=O)(=O)c2cc(C(=O)N3CCCC3)ccc2C)cc1C	3	-3	-11	8	1	2
CCN(CC)C(=O)[C@H]1CC(CC(=O)NC(C)(C)C)C(=O)N2CCc3c([nH]c4ccccc34)[C@]12C (stereo partly specified)	-5	-4	.	8	-6	3
CCc1cccc(NS(=O)(=O)c2ccc3c(c2)oc(=O)n3C)c1	6	6	68*	4	3	3
Cc1cccc(S(=O)(=O)C(C#N)c2nc3ccccc3nc2N2CCOCC2)c1 (stereo unspecified)	0	-15	78*	-17	-5	3
COC(C(=O)Nc1cccc([N+](=O)[O-])c1)c1ccccc1 (stereo unspecified)	-2	8	21	-4	-1	-1
CCOC(=O)CNC(=O)CSc1nc2nc(C)c(Br)cc2[nH]1	-4	11	74*	6	-5	3
CSC1=NC(C)(C)C=C(/C=C/c2ccc(Cl)cc2Cl)N1	-5	-4	44	-2	2	3
CCC(=O)Nc1cc(NC(=O)CSc2ncc(-c3ccc(F)cc3)n2Cc2ccco2)ccc1C	11	-10	72*	-1	1	2
COc1ccc(CN2C(=O)/C(=C/c3ccc(-c4ccc(Cl)c(C(=O)O)c4)o3)SC2=S)cc1	.	.	9	.	.	.
Clc1ccccc1-c1nnc2sc(C3COc4ccccc4O3)nn12 (stereo unspecified)	6	-1	80*	5	6	2
COc1ccc(NC(=O)CSc2nc3[nH]ncc3c(=O)n2-c2ccccc2OC)cc1OC	-19	12	7	-7	1	21*
CC(=O)c1sc2nc(-c3cccs3)ccc2c1N	-4	-6	73*	-6	2	6
SMILES	IDE cell activ	proCasp7 act	PHOSPHO1 block	UBC13 inh	procasp3 activ	IDE cell inh
O=C(Cn1cc([N+](=O)[O-])cn1)N1CCc2ccccc21	5	6	30	6	-2	2
Cc1ccc(-n2c(SCc3cc(=O)n4ccsc4n3)nnc2-c2cccnc2)c(C)c1	-11	2	61*	7	10	5
CCOc1ccccc1C1C(C#N)=C(N)Oc2n[nH]c(CC)c21 (stereo unspecified)	3	5	20	-1	-4	-1
C#CCOCCOCCOCCNc1nc(N2CCN(C(=O)CCCCCCCCCCNC(=O)[C@H](CCC(=O)O)n3cc(CCCCCN)nn3)CC2)nc(N2CCN(C(=O)CCCCCCCCCCNC(=O)[C@@H]([C@H](C)O)n3cc(C)nn3)CC2)n1	4	-4	.	41	2	5
COc1ccc(S(=O)(=O)N2CCCOC2CNC(=O)C(=O)NCCCn2ccnc2)cc1 (stereo unspecified)	1	9	61*	6	13	1
Cc1ccc2ncccc2c1NS(=O)(=O)c1ccccc1	5	-9	98*	8	6	1
CCOc1ccc2c(c1)-c1c(ssc1=S)C(C)(C)N2C	-6	-8	70*	-10	-13	5
COC(=O)Cn1c(=NC(=O)c2sc3ccccc3c2Cl)sc2cc(S(N)(=O)=O)ccc21	-3	2	6	-26	-6	20*
N#Cc1c(N)sc(=S)c2c1CCCCC2	5	-18	31	-1	-1	-2
Cc1nn(CC(C)C(=O)N2CCN(S(=O)(=O)c3ccc(Cl)cc3)CC2)c(C)c1C (stereo unspecified)	4	-2	35	0	-1	2
Oc1cc(OCc2ccccc2)ccc1-c1[nH]ncc1-c1ccccc1	23*	5	20	11	0	1
O=C(CNC(=O)c1ccc(Br)cc1)NCC(=O)OCC(=O)c1ccc([N+](=O)[O-])cc1	-5	-29	1	-4	-25	17*
C#CCOCCOCCOCCNc1nc(N2CCN(C(=O)CCCCCCCCCCNC(=O)[C@H]([C@@H](C)CC)n3cc(CCCCCN)nn3)CC2)nc(N2CCN(C(=O)CCCCCCCCCCNC(=O)[C@@H]([C@H](C)O)n3cc(C)nn3)CC2)n1	39*	-5	.	118*	-3	-11
CC(OC(=O)CC1CC2CCC1C2)C(=O)Nc1cccc(S(=O)(=O)N2CCOCC2)c1 (stereo unspecified)	18*	2	.	0	-3	7
CCOC(=O)N1CCN(C(=O)c2cc3c(s2)-c2c(C)cccc2OC3)CC1	-3	4	15	19	2	12
CCOC(=O)CCCc1sc(N)nc1-c1[nH]c(=O)[nH]c1C	-3	-18	88*	-9	-9	10
Cc1nn(CCc2n[nH]c(=S)n2-c2ccc(F)c(Cl)c2)c(C)c1[N+](=O)[O-]	0	-6	-9	-9	-16	-4
O=C(O)CCN1C(=O)/C(=C/c2ccc(-c3nc4ccccc4s3)o2)SC1=S	-4	-6	101*	-138	-5	1
CC(C)C1Cc2c(C#N)c(N)n(C)c(=S)c2CO1 (stereo unspecified)	4	-6	68*	-2	4	5
O=C(c1ccc(Cl)cc1)c1oc2ccccc2c1CS(=O)c1ccc(Cl)cc1 (stereo unspecified)	1	-9	107*	14	3	1
COCCCN=C(c1ccco1)n1c(=S)nc(-c2ccco2)n(CCCOC)c1=S	3	-38	98*	-16	-15	-4
COCCn1c(SC(C(=O)Nc2cc(C)ccc2OC)c2ccccc2)nnc1-c1ccc(Cl)cc1 (stereo unspecified)	0	-8	63*	-6	-7	-1
Cc1ccc(/C=C2\SC(=S)N(Cc3ccccc3)C2=O)o1	-2	0	67*	-27	-4	1
